# Data from ChEMBL document CHEMBL4364337, “The discovery and optimization of a series of 2-aminobenzoxazole derivatives as ChemR23 inhibitors” (Bioorg Med Chem, 2019).
# The source made the active and inactive calls. The rule behind the calls is not given here.
# How the values were obtained:
# Chemerin-like receptor 1 [1] = target: T1, Chemerin-like receptor 1 (Homo sapiens, UniProt Q99788); test: Inhibition of chemR23 in human CAL1 cells assessed as reduction in chemerin-induced intracellular calcium ion concentration preincubated for 45 mins followed by chemerin addition; type: functional, cell-based
# T1 sequence (Q99788 whole entry): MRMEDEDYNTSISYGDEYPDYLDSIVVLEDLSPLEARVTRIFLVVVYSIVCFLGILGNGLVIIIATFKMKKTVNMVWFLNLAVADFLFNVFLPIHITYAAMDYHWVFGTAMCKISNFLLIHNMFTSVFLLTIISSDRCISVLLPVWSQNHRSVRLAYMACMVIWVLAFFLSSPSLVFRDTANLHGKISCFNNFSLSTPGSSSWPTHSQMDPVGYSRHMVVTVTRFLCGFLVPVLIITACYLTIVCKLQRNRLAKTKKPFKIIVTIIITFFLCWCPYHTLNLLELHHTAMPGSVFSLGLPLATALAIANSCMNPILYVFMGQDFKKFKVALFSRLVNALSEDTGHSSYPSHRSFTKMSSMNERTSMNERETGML
# Summary of the method: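 CAL-1 cells, native human ChemR23, 1 × 10⁴/well in RPMI 1640 with 10 mM HEPES, Calcium-3 dye, amaranth 0.75 mg/mL final. Compounds at final 0–10 µM for 45 min at 37 °C, then human chemerin (final 50 ng/mL, 1% BSA buffer); intracellular Ca²⁺ read by kinetic fluorescence; mean of four measurements.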
# [2] = target: C-X-C chemokine receptor type 4 (Homo sapiens, UniProt P61073); test: Inhibition of CXCR4 expressed in human CAL1 cells assessed as reduction in SDF1alpha-induced intracellular calcium ion concentration preincubated for 45 mins followed by SDF1alpha addition; type: functional, cell-based
# Sequence of C-X-C chemokine receptor type 4 (P61073 whole entry): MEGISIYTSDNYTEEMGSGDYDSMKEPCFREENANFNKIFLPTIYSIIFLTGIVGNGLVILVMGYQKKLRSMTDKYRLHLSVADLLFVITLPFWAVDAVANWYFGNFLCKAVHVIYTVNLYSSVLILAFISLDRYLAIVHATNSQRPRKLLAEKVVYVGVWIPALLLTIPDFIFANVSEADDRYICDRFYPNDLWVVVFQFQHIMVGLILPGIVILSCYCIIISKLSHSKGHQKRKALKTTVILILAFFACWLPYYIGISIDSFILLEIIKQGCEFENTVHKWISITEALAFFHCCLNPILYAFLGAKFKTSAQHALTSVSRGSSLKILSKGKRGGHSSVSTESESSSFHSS
# Summary of the method: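 CAL-1 cells (1 × 10⁴/well) loaded with Calcium-3 in RPMI1640, 10 mM HEPES, amaranth 0.75 mg/mL final. Compounds at final 0–10 µM for 45 min at 37 °C, then human SDF-1α (final 5 × 10^-3 µM, in buffer with 1% BSA); intracellular Ca²⁺ read by kinetic fluorescence.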
# Chemerin-like receptor 1 [3] = target: T1, Chemerin-like receptor 1; test: Agonist activity at chemR23 expressed in human CAL1 cells assessed as increase in intracellular calcium ion concentration; type: functional, cell-based
# Chemerin-like receptor 1 [4] = target: T2, Chemerin-like receptor 1 (Mus musculus, UniProt P97468); test: Inhibition of chemR23 expressed in mouse BA/F3 cells assessed as reduction in chemerin-induced intracellular calcium ion concentration preincubated for 45 mins followed by chemerin addition; type: functional, cell-based
# T2 sequence (P97468 whole entry): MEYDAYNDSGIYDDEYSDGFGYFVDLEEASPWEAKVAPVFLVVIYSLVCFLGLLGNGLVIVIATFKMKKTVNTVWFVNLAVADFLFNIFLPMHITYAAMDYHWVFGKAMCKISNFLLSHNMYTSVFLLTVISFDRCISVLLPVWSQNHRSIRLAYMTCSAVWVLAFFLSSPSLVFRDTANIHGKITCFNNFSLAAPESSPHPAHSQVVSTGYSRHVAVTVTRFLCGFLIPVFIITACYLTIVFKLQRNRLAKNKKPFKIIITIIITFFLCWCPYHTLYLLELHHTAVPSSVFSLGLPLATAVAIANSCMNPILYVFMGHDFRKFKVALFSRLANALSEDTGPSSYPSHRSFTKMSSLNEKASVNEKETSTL
# Summary of the method: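 Ba/F3 cells stably expressing mouse ChemR23, 1 × 10⁴/well, loaded with Calcium-3 in RPMI1640, 10 mM HEPES, amaranth 0.75 mg/mL final. Compounds at final 0–10 µM for 45 min at 37 °C, then mouse chemerin (final 2 ng/mL, 1% BSA buffer); intracellular Ca²⁺ read by kinetic fluorescence.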
# [5] = target: T3, Chemerin-like receptor 1 (Homo sapiens) (UniProt Q99788); test: Induction of chemR23 internalization in human CAL1 cells at 3 uM incubated for 30 mins at 37 degC by flow cytometric analysis; type: cell-based
# T3 sequence (whole entry): T1 sequence (Q99788 whole entry)
# Summary of the method: (§1)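 CAL-1 cells in RPMI1640 with 10 mM HEPES, 4.5 × 10⁵ cells per tube, exposed to compounds at 37 °C or 4 °C for 30 min; chemerin 50 ng/mL as reference ligand. Washed with PBS containing 2% FBS, stained with anti-ChemR23 antibody; surface ChemR23 measured by flow cytometry, single determination (N = 1).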
# [6] = target: T3, Chemerin-like receptor 1 (Homo sapiens); test: Induction of chemR23 internalization in human CAL1 cells at 3 uM incubated for 30 mins at 4 degC by flow cytometric analysis; type: cell-based; summary of the method: as §1
# [7] = target: T3, Chemerin-like receptor 1 (Homo sapiens); test: Induction of chemR23 internalization in human CAL1 cells at 10 uM incubated for 30 mins at 37 degC by flow cytometric analysis; type: cell-based; summary of the method: as §1
# [8] = target: T3, Chemerin-like receptor 1 (Homo sapiens); test: Induction of chemR23 internalization in human CAL1 cells at 10 uM incubated for 30 mins at 4 degC by flow cytometric analysis; type: cell-based; summary of the method: as §1
IC50 (Chemerin-like receptor 1 [1]) [µM],IC50 [2] [µM],EC50 (Chemerin-like receptor 1 [3]) [µM],IC50 (Chemerin-like receptor 1 [4]) [µM],Activity [5],Activity [6],Activity [7],Activity [8],Structure (SMILES)
1.2,2.9,> 10,–,–,–,–,–,CCCCN(Cc1ccc(-c2ccccc2-c2nnn[nH]2)cc1)c1nc2cc(Cl)cc(Cl)c2o1
3.3,5.5,> 10,–,–,–,–,–,CCCCN(Cc1ccc(-c2ccccc2-c2nnn[nH]2)cc1)c1nc2cc(Cl)c(C)cc2o1
1,> 10,3.9,–,–,–,–,–,CCCCN(Cc1ccc(-c2ccccc2-c2nnn[nH]2)cc1)c1nc2cc(CC(=O)NC)ccc2o1
4.3,> 10,> 10,–,–,–,–,–,CCCCN(Cc1ccc(-c2ccccc2-c2nnn[nH]2)cc1)c1nc2cc(C(=O)OC)ccc2o1
2.5,3.9,> 10,–,–,–,–,–,CCCCN(Cc1ccc(-c2ccccc2-c2nnn[nH]2)cc1)c1nc2cc(Cl)cc(C)c2o1
3.4,> 10,> 10,–,–,–,–,–,COCCN(Cc1ccc(-c2ccccc2-c2nnn[nH]2)cc1)c1nc2ccccc2o1
2.4,> 10,> 10,–,–,–,–,–,CCCCN(Cc1ccc(-c2ccccc2-c2nnn[nH]2)cc1)c1nc2cc(CC(=O)OC)ccc2o1
2.5,8.6,3.9,–,–,–,–,–,CCCCN(Cc1ccc(-c2ccccc2-c2nnn[nH]2)cc1)c1nc2cc(C)ccc2o1
3.3,9.7,5.2,–,–,–,Active,inactive,CCCCN(Cc1ccc(-c2ccccc2-c2nnn[nH]2)cc1)c1nc2ccccc2o1
3.3,5.6,6.6,–,–,–,–,–,CCCCCN(Cc1ccc(-c2ccccc2-c2nnn[nH]2)cc1)c1nc2ccccc2o1
0.12,> 10,2.3,> 10,–,–,–,–,CCCCN(c1nc2cc(CC(=O)NC)ccc2o1)[C@H](C)c1ccc(-c2ccccc2-c2nnn[nH]2)cc1
0.048,> 10,1.3,13,–,–,–,–,CCCCN(c1nc2cc(CNC(=O)NC)ccc2o1)[C@H](C)c1ccc(-c2ccccc2-c2nnn[nH]2)cc1
0.94,8.8,4.5,–,–,–,–,–,CCCCN(c1nc2ccccc2o1)C(CC)c1ccc(-c2ccccc2-c2nnn[nH]2)cc1 (configuration not stated)

# The next lines start with the molecule.
Structure (SMILES),IC50 (Chemerin-like receptor 1 [1]) [µM],IC50 [2] [µM],EC50 (Chemerin-like receptor 1 [3]) [µM],IC50 (Chemerin-like receptor 1 [4]) [µM],Activity [5],Activity [6],Activity [7],Activity [8]
c1ccc(CN(Cc2ccc(-c3ccccc3-c3nnn[nH]3)cc2)c2nc3ccccc3o2)cc1,> 10,9.6,> 10,–,–,–,–,–
CCCCN(c1nc2cc(C(=O)NC)ccc2o1)[C@H](C)c1ccc(-c2ccccc2-c2nnn[nH]2)cc1,0.038,> 10,0.28,0.15,–,–,–,–
CCCCN(c1nc2cc(NC(=O)N(C)C)ccc2o1)[C@H](C)c1ccc(-c2ccccc2-c2nnn[nH]2)cc1,0.032,> 10,–,0.51,–,–,–,–
CCCCN(c1nc2ccccc2o1)[C@H](C)c1ccc(-c2ccccc2-c2nnn[nH]2)cc1,0.11,8.7,1.2,0.15,Active,inactive,–,–
CCCCN(c1nc2cc(NC(=O)NC)ccc2o1)[C@H](C)c1ccc(-c2ccccc2-c2nnn[nH]2)cc1,0.034,> 10,–,0.94,–,–,–,–
CCCCN(c1nc2ccccc2o1)C(c1ccc(-c2ccccc2-c2nnn[nH]2)cc1)C1CC1 (configuration not stated),> 3,> 3,> 3,–,–,–,–,–
c1ccc(-c2nnn[nH]2)c(-c2ccc(CN(CC3CCCC3)c3nc4ccccc4o3)cc2)c1,2.2,3.5,8.3,–,–,–,–,–
c1cncc(CN(Cc2ccc(-c3ccccc3-c3nnn[nH]3)cc2)c2nc3ccccc3o2)c1,> 10,> 10,> 10,–,–,–,–,–
CCCCN(c1nc2ccccc2o1)[C@@H](C)c1ccc(-c2ccccc2-c2nnn[nH]2)cc1,7.6,9.9,> 10,–,Active,inactive,–,–
CCCCN(c1nc2cc(N(C)C(N)=O)ccc2o1)[C@H](C)c1ccc(-c2ccccc2-c2nnn[nH]2)cc1,> 30,–,–,> 10,–,–,–,–
CCCCN(c1nc2cc(NC(N)=O)ccc2o1)[C@H](C)c1ccc(-c2ccccc2-c2nnn[nH]2)cc1,0.037,> 10,–,0.43,–,–,–,–
c1ccc(-c2nnn[nH]2)c(-c2ccc(CN(Cc3ccncc3)c3nc4ccccc4o3)cc2)c1,> 10,> 10,> 10,–,–,–,–,–
c1ccc(CN(Cc2ccc(-c3ccccc3-c3nnn[nH]3)cc2)c2nc3ccccc3o2)nc1,2.8,> 10,> 10,–,–,–,–,–
CCCCN(c1nc2ccccc2o1)C(C)(C)c1ccc(-c2ccccc2-c2nnn[nH]2)cc1,8.4,> 10,> 10,–,–,–,–,–
CCCCN(c1nc2cc(NC(C)=O)ccc2o1)[C@H](C)c1ccc(-c2ccccc2-c2nnn[nH]2)cc1,0.44,> 10,1.5,2.1,–,–,–,–
CCCCN(c1nc2ccccc2o1)C(C)c1ccc(-c2ccccc2-c2nnn[nH]2)cc1 (racemic),0.25,8.8,2.7,–,–,–,–,–
